These results are taken from ChEMBL document CHEMBL4339223, “Polycyclic Maleimide-based Scaffold as New Privileged Structure for Navigating the Cannabinoid System Opportunities” (ACS Med Chem Lett, 2019).

The target in data set [1] is T1, Cannabinoid receptor 2 (Homo sapiens, UniProt P34972). As to the kind of experiment: Activity at human recombinant cannabinoid CB2 receptor expressed in CHOK1 cells assessed as induction of cAMP content back to basal condition up to 25 uM pre-incubated for 15 mins before NKH-477 stimulation for 30 mins by chemiluminescent detection based cAMP Hunter assay. It is filed as functional, cell-based.

The target of data set [2] is T2, Cannabinoid receptor 1 (Homo sapiens, UniProt P21554). As to the kind of experiment: Displacement of [3H]-CP55940 from human recombinant cannabinoid CB1 receptor expressed in HEK293 cell membranes incubated for 90 mins. Summed up:
(§1)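 Competition binding against [3H]-CP55940 on human recombinant CB1 or CB2 receptor, with increasing concentrations of test compound. IC50 was obtained by nonlinear regression of the inhibition of radioligand binding. Ki was calculated with the Cheng–Prusoff equation, and only where IC50 was below 10 μM.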
In general terms: Loss of bound radioactivity is the signal in a displacement assay; it reports binding, not function.

Data set [3] concerns the target T2, Cannabinoid receptor 1. As to the kind of experiment: Displacement of [3H]-CP55940 from human recombinant cannabinoid CB1 receptor expressed in HEK293 cell membranes incubated for 90 mins by Cheng-Prusoff equation analysis. In short, it runs like this: as §1
Data set [4] has as its target T1, Cannabinoid receptor 2. Kind of data set: Displacement of [3H]-CP55940 from human recombinant cannabinoid CB2 receptor expressed in HEK293 cell membranes incubated for 90 mins. In short, it runs like this:
as §1

In data set [5] the target is T1, Cannabinoid receptor 2. As to the kind of experiment: Displacement of [3H]-CP55940 from human recombinant cannabinoid CB2 receptor expressed in HEK293 cell membranes incubated for 90 mins by Cheng-Prusoff equation analysis. Summed up: as §1
The target of data set [6] is T1, Cannabinoid receptor 2. As to the kind of experiment: Noncompetitive antagonist activity at human recombinant cannabinoid CB2 receptor expressed in CHOK1 cells assessed as inhibition of NKH-477-induced cAMP accumulation pre-incubated for 15 mins before NKH-477 stimulation for 30 mins by chemiluminescent detection based cAMP Hunter assay. It is filed as functional, cell-based. Background: Cyclic AMP is a second messenger, typically raised through Gs and lowered through Gi signalling.

Data set [7] in a line: Inhibition of calcium channel in human SH-SY5Y cells assessed as blockade of 70 mM potassium-evoked depolarization-induced Ca2+ entry. It is filed as cell-based.
Data set [8] deals with T1, Cannabinoid receptor 2. Kind of data set: Noncompetitive antagonist activity at human recombinant cannabinoid CB2 receptor expressed in CHOK1 cells assessed as inhibition of NKH-477-induced cAMP accumulation by measuring parallel shifts of NKH-477 concentration-response curves pre-incubated for 15 mins before NKH-477 stimulation for 30 mins by chemiluminescent detection based cAMP Hunter assay based Schild plot analysis. It is filed as functional, cell-based. Summed up:
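Functional cAMP assay under NKH-477 (water-soluble forskolin analog) stimulation. JWH-133 concentration–response curves were run alone and with several concentrations of the antagonist. The concentration ratio was taken as EC50 of JWH-133 with antagonist divided by the concentration giving the same response without it. log(CR–1) was plotted against log antagonist concentration, and the Schild slope came from linear regression.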

Data set [9] addresses Glycogen synthase kinase-3 beta (Homo sapiens, UniProt P49841). As to the kind of experiment: inhibition of GSK3beta (unknown origin) by LANCE Ultra TR-FRET assay. (In general: In TR-FRET formats the signal depends on donor and acceptor labels being close together.)

Active and inactive are the calls of the source. No cut-off for these calls is given here. Bounds are passed on as bounds.

T1 sequence (P34972 whole entry): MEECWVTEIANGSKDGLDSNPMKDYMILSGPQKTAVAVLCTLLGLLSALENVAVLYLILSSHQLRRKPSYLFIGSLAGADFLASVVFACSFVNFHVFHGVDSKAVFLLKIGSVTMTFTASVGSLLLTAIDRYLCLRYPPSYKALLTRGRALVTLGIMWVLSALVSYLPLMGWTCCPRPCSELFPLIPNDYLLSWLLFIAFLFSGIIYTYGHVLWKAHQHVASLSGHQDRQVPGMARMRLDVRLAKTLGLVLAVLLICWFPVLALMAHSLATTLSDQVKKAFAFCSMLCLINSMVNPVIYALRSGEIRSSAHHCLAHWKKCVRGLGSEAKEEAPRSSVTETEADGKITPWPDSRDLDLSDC
T2 sequence (P21554 whole entry): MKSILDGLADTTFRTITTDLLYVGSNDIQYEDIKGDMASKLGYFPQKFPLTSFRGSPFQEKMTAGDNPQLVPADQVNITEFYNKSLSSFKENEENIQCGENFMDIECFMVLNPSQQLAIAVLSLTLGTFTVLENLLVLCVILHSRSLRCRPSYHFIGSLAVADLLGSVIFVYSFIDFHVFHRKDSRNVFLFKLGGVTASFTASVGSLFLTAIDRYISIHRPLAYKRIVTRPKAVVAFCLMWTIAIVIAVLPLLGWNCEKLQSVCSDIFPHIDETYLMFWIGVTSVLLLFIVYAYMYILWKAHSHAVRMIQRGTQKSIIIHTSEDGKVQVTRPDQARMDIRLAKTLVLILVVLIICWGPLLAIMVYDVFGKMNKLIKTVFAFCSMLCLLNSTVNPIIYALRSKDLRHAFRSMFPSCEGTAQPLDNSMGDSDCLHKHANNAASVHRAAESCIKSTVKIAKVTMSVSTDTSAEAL
Glycogen synthase kinase-3 beta, sequence (P49841 whole entry): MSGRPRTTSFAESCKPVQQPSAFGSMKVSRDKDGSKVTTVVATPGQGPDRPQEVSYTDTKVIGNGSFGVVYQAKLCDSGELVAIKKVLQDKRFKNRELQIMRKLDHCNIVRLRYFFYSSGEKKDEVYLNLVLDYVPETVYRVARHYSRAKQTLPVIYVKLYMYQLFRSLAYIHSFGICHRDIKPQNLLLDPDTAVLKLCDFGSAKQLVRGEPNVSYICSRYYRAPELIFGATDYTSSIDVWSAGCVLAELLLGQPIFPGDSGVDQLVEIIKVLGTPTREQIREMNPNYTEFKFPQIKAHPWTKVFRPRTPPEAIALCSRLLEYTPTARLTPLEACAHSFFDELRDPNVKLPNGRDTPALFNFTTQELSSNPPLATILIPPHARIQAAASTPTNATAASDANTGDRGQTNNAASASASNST

A word on the IC50: it is the concentration at which inhibition is half-maximal. Usually Ki stands for a measure of affinity in units of concentration, obtained from inhibition or displacement. As for `CCCCCCN1C(=O)C2C3c4ccccc4C(c4ccccc43)C2C1=O` (configuration not stated), the outcome at Cannabinoid receptor 2 [1] was inactive. Moreover, the figures for the IC50 at Cannabinoid receptor 1 [2] and on Cannabinoid receptor 2 [4] were > 10 µM and 8.14 µM, respectively. The Ki at Cannabinoid receptor 1 [3] was > 10 µM; on Cannabinoid receptor 2 [5] it was 2.06 µM.

For `CCCCCCCOCC12c3ccccc3C(c3ccccc31)C1C(=O)N(CCCCCCC)C(=O)C12` (configuration not stated), the IC50 at Cannabinoid receptor 1 [2] and at Cannabinoid receptor 2 [4] was > 10 µM throughout. The Ki on Cannabinoid receptor 1 [3] and on Cannabinoid receptor 2 [5] was > 10 µM throughout.

For `CCCCCCCN1C(=O)C2C3c4ccccc4C(Cl)(c4ccccc43)C2C1=O` (configuration not stated), the values for the IC50 on Cannabinoid receptor 1 [2] and on Cannabinoid receptor 2 [4] were > 10 µM and 9.88 µM, respectively. The results for the Ki at Cannabinoid receptor 1 [3] and at Cannabinoid receptor 2 [5] were > 10 µM and 2.51 µM, respectively.

Take `CCCCCCCNCC12c3ccccc3C(c3ccccc31)C1C(=O)NC(=O)C12` (configuration not stated): the results for the IC50 at Cannabinoid receptor 1 [2] and on Cannabinoid receptor 2 [4] were > 10 µM and 3.93 µM, respectively. The Ki at Cannabinoid receptor 1 [3] was > 10 µM; on Cannabinoid receptor 2 [5], 1.01 µM.

With `CCCCCCN1C(=O)C2C3c4ccccc4C(C)(c4ccccc43)C2C1=O` (configuration not stated), the IC50 is > 10 µM on Cannabinoid receptor 1 [2] and 3.93 µM at Cannabinoid receptor 2 [4]. Moreover, the Ki on Cannabinoid receptor 1 [3] is > 10 µM; at Cannabinoid receptor 2 [5], 1.01 µM.

On to `CCCCCCCN1C(=O)C2C3c4ccccc4C(Br)(c4ccccc43)C2C1=O` (configuration not stated), for which the half-maximal inhibitory concentration (IC50) at Cannabinoid receptor 1 [2] and on Cannabinoid receptor 2 [4] was > 10 µM each time. Further, the Ki at Cannabinoid receptor 1 [3] and at Cannabinoid receptor 2 [5] was > 10 µM throughout.

`CCCCCCCNCC12c3ccccc3C(c3ccccc31)C1C(=O)N(CCCCCCC)C(=O)C12` (configuration not stated): the IC50 on Cannabinoid receptor 1 [2] and at Cannabinoid receptor 2 [4] was > 10 µM throughout. The Ki at Cannabinoid receptor 1 [3] and at Cannabinoid receptor 2 [5] was > 10 µM each time.

For `CCCCCCCN1C(=O)C2C3c4ccccc4C(C)(c4ccccc43)C2C1=O` (configuration not stated), the IC50 on Cannabinoid receptor 1 [2] was > 10 µM; on Cannabinoid receptor 2 [4], 3.86 µM. The figures for the Ki on Cannabinoid receptor 1 [3] and at Cannabinoid receptor 2 [5] were > 10 µM and 0.98 µM, respectively.

For `O=C1NC(=O)C2C3c4ccccc4C(c4ccccc43)C12` (configuration not stated), the IC50 at Cannabinoid receptor 1 [2] and at Cannabinoid receptor 2 [4] was > 10 µM in each case. In addition, the Ki on Cannabinoid receptor 1 [3] and on Cannabinoid receptor 2 [5] was > 10 µM in each case.

As to `CCCCCCCOCC12c3ccccc3C(c3ccccc31)C1C(=O)NC(=O)C12` (configuration not stated), the IC50 on Cannabinoid receptor 1 [2] is > 10 µM; at Cannabinoid receptor 2 [4], 0.9 µM. Further, the Ki at Cannabinoid receptor 1 [3] was > 10 µM; at Cannabinoid receptor 2 [5], 0.23 µM. The result at Cannabinoid receptor 2 [6] and at Cannabinoid receptor 2 [8] was Active. The “inhibition (INH)” value in data set [7] and in data set [9] was “Not Active” throughout.

Regarding `CCCCCCCN1C(=O)C2C3c4ccccc4C(c4ccccc43)C2C1=O` (configuration not stated), the IC50 is 9.35 µM at Cannabinoid receptor 1 [2] and 7.94 µM on Cannabinoid receptor 2 [4]. Besides, the values for the Ki at Cannabinoid receptor 1 [3] and at Cannabinoid receptor 2 [5] were 3.77 µM and 2.01 µM, respectively.

As to `CCCCCCCN1C(=O)C2C3c4ccccc4C(c4cc(Cl)ccc43)C2C1=O` (configuration not stated), the IC50 is > 10 µM at Cannabinoid receptor 1 [2] and 6.85 µM on Cannabinoid receptor 2 [4]. Besides, the Ki on Cannabinoid receptor 1 [3] was > 10 µM; at Cannabinoid receptor 2 [5], 1.74 µM.

`CCCCCCCCN1C(=O)C2C3c4ccccc4C(c4ccccc43)C2C1=O` (configuration not stated): the IC50 is > 10 µM at Cannabinoid receptor 1 [2] and 8.74 µM on Cannabinoid receptor 2 [4]. Further, the figures for the Ki on Cannabinoid receptor 1 [3] and at Cannabinoid receptor 2 [5] were > 10 µM and 2.22 µM, respectively.
